Source: PubChem BioAssay
Active and inactive are the calls of the source.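 The calls were made as follows, unless noted: active = viability at or below 10% of carrier control in both of two separate runs; inconclusive = viability at or below 10% in only one of the two runs; inactive = the rest.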

Tests used:
[1] = reducers of endogenous Her2 protein level, primary screen, SKBR3 breast tumor cells, AlphaScreen, ATP viability (AID 461;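 active = Her2 level under about 52% in both replicate screens, with viability over 70% of control, limit read from the data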;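 as to Her2 level: lower value means less Her2 protein in the cells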;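 as to viability: percent of carrier control wells set as 100% viability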); details: 18-24 h, measured here: SKBR3 viability, ATP luminescence, at 10 µM
[2] = biological target: Receptor tyrosine-protein kinase erbB-2 (Homo sapiens) (UniProt P04626); assay: as above; details: 18-24 h, at 10 µM, stronger effect = lower value
[3] = SK-BR-3 cell growth inhibitors, pilot screen, 24 h, human (AID 572); details: SK-BR-3 viability, CellTiter-Glo luminescence, at 10 µM, stronger effect = lower value;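 also: compound exposure lasted between 18 and 24 h rather than exactly 24 h; 100% = carrier-treated control wells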
[4] = HUVEC growth inhibition – cell-based, human, primary screen (AID 575;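 active = viability at or below 30% in both replicate assays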;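 also: 100% = median of untreated cell wells with 0.1% DMSO on each plate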); details: HUVEC proliferation, CellTiter-Glo luminescence, 72 h; at 10 µM; stronger effect = lower value
How it was run: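 system = HUVEC primary cells | amount = 1250 cells/well | buffer or medium = supplemented EBM, 2% fetal bovine serum | dosing = single-point 10 µM, DMSO 0.1% final | times = 72 h compound incubation | detection = CTG luminescence | read-out = % viability relative to median vehicle-well signal on each plate | control set = vehicle and MePR control wells | format = collagen-coated 384-well format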

[5] = growth inhibitors of H69AR lung tumor, primary screen, human, duplicate replicates (AID 580;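 active = viability at or under a set limit in both replicates, limit being median viability minus 3 SD, cut at about 48% in these data, passing the limit was not always enough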;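 also: 100% = mean luminescence of untreated wells and 0% = no signal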); details: H69AR lung tumor cells viability, ATP luminescence, 72 h; at 10 µM; stronger effect = lower value
[6] = reversal of MRP1-mediated doxorubicin resistance, pilot screen, H69AR cells, doxorubicin co-treatment (AID 601;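 active = viability loss from added drug above about 55%, and viability with drug at most 40%, in both replicates, limit read from the data, passing the limit was not always enough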); details: CellTiter-Glo, 72 h, at 10 µM; for differential viability (reversal): stronger effect = higher value
[7] = 384-well plate pilot, post-Golgi transport modulator project, inhibition of yeast transport mutant growth (AID 636; in the data active = inhibition above about 31%); details: absorbance 615 nm, about 18 h, stronger effect = higher value
[8] = growth suppression of yeast trafficking mutant, preliminary HTS, modulators of trafficking downstream of Golgi apparatus project, 1536-format plate, OD 615 nm (AID 637; in the data active = inhibition above about 30%); details: yeast transport mutant growth, absorbance 615 nm, 18 h; stronger effect = higher value
[9] = H69AR cells + 2 uM doxorubicin, measured here: viability with 2 uM doxorubicin, stronger effect = lower value
[10] = H69AR cells, compound alone cytotoxicity

Sequence of Receptor tyrosine-protein kinase erbB-2 (Homo sapiens) (P04626 whole entry, looked up): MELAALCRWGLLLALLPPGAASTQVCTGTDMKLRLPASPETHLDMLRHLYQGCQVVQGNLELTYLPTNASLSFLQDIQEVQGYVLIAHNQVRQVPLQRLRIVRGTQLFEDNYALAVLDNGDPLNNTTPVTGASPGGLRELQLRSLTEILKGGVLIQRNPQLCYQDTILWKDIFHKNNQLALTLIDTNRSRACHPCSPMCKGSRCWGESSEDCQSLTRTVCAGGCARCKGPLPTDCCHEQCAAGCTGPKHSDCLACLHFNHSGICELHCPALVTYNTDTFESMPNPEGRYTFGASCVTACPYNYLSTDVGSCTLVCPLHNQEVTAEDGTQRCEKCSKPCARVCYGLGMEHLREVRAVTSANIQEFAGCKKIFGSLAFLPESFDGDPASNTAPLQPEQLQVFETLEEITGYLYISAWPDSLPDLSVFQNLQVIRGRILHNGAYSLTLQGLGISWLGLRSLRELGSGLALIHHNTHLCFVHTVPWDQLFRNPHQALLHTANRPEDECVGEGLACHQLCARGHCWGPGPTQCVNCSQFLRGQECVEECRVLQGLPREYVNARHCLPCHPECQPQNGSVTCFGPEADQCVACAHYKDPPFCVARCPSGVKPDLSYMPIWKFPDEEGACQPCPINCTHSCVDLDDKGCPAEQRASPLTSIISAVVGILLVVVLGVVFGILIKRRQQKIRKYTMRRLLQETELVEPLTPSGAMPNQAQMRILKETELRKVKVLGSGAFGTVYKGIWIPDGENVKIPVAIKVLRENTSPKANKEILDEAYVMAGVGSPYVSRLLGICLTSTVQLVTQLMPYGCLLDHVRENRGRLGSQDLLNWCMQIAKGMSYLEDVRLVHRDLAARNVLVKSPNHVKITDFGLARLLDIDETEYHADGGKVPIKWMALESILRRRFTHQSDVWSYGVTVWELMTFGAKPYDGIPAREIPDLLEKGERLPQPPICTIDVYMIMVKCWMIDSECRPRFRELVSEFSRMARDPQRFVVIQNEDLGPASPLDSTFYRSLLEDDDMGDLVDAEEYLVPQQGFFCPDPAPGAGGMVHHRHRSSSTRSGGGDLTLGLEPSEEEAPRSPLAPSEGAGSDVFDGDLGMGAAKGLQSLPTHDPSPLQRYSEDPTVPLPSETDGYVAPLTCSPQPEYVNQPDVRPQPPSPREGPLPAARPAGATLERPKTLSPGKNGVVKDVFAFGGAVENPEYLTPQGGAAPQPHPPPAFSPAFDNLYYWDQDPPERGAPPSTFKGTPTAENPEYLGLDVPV

Row | Structure (SMILES) | viability [1] | Her2 level [2] | viability [3] | viability [4] | viability [5] | differential viability (reversal) ([6]; H69AR cells + 2 uM doxorubicin) | viability [6, 9] | viability [6, 10] | inhibition [7] | inhibition [8]
1 | COc1ccccc1C(=O)Nc1ccc(N2CCN(S(C)(=O)=O)CC2)cc1 | 99.5% | 106% (inactive) | 99.5% (inactive) | 144% (inactive) | 97.2% (inactive) | 12.7% (inactive) | 84.5% | 97.2% | -1.89% (inactive) | -4% (inactive)
2 | Cc1ccc(C(=O)N2CCN(C(=O)c3ccc(C)c(C)c3)C(C)C2)cc1C (stereo not given) | 84.5% | 81% (inactive) | 84.5% (inactive) | 97.5% (inactive) | 82.2% (inactive) | 12.2% (inactive) | 70% | 82.2% | -4.61% (inactive) | -1.67% (inactive)
3 | CCOC(=O)CSc1nc2ccccc2c(=O)n1CCN1CCOCC1 | 92.5% | 87.5% (inactive) | 92.5% (inactive) | 87.6% (inactive) | 95.4% (inactive) | 11% (inactive) | 84.4% | 95.4% | 0% (inactive) | -6.19% (inactive)
4 | O=C(O)COc1ccc2occ(C(=O)c3ccccc3)c2c1 | 102% | 95.5% (inactive) | 102% (inactive) | 100% (inactive) | 93.9% (inactive) | 1.01% (inactive) | 92.9% | 93.9% | -3.55% (inactive) | 7.21% (inactive)
5 | NCCN1CCN(CCN)CC1 | 106% | 77% (inactive) | 106% (inactive) | 84.6% (inactive) | 93.7% (inactive) | 12.2% (inactive) | 81.4% | 93.7% | -3.87% (inactive) | 2.38% (inactive)
6 | COc1ccc2c(c1)C(C)=CC(C)(C)N2C(=O)CSc1nnc(-c2ccc(C)cc2)o1 | 98.5% | 99% (inactive) | 98.5% (inactive) | 53.2% (inactive) | 93.9% (inactive) | 2.13% (inactive) | 91.8% | 93.9% | 31% (active) | -1% (inactive)
7 | COc1cc(C)nc(NS(=O)(=O)c2ccc(C)cc2)n1 | 122% | 88% (inactive) | 122% (inactive) | 98.5% (inactive) | 84.9% (inactive) | -1.31% (inactive) | 86.2% | 84.9% | -3.82% (inactive) | 0.65% (inactive)
8 | COc1ccc(OC)c(NC(=O)CS(=O)(=O)Cc2nc(-c3ccccc3C)oc2C)c1 | 97.5% | 97.5% (inactive) | 97.5% (inactive) | 66.1% (inactive) | 94.4% (inactive) | -2.23% (inactive) | 96.6% | 94.4% | -2.8% (inactive) | 6.83% (inactive)
9 | COc1ccc(-n2c(SCC#N)nc3ccccc3c2=O)cc1 | 77% | 106% (inactive) | 77% (inactive) | 93.5% (inactive) | 96.4% (inactive) | -12.8% (inactive) | 109% | 96.4% | 5.06% (inactive) | 3.28% (inactive)
10 | CCc1ccc2nc(NC(=O)CSCc3c(C)noc3C)sc2c1 | 88.5% | 110% (inactive) | 88.5% (inactive) | 52.5% (inactive) | 87.2% (inactive) | -10.5% (inactive) | 97.6% | 87.2% | -0.67% (inactive) | -7.54% (inactive)
11 | c1ccc(-n2c(Sc3cnccn3)nnc2-c2cccs2)cc1 | 114% | 109% (inactive) | 114% (inactive) | 89.1% (inactive) | 95.8% (inactive) | 7.33% (inactive) | 88.5% | 95.8% | -5.41% (inactive) | -3.49% (inactive)
12 | COC(=O)c1ccccc1NS(=O)(=O)c1ccc(F)cc1 | 120% | 83.5% (inactive) | 120% (inactive) | 104% (inactive) | 102% (inactive) | 13.1% (inactive) | 88.4% | 102% | -7.26% (inactive) | -3.49% (inactive)
13 | COc1ccc(OC)c(C2=NOC(C(=O)Nc3cccnc3)C2)c1 (stereo not given) | 78.5% | 82% (inactive) | 78.5% (inactive) | 102% (inactive) | 88.9% (inactive) | 5.72% (inactive) | 83.2% | 88.9% | -1.97% (inactive) | 1.09% (inactive)
14 | Cc1ccccc1NC(=O)C1CCN(c2cnccn2)CC1 | 98.5% | 103% (inactive) | 98.5% (inactive) | 89.2% (inactive) | 101% (inactive) | 8.59% (inactive) | 92.2% | 101% | -7.07% (inactive) | -5.48% (inactive)
15 | O=C(NCc1cccnc1)c1ccccc1Br | 110% | 98.5% (inactive) | 110% (inactive) | 115% (inactive) | 95.1% (inactive) | 0.945% (inactive) | 94.2% | 95.1% | -5.87% (inactive) | -2.42% (inactive)
16 | O=C(COc1ccc(F)cc1Br)N1CCc2ccccc21 | 97.5% | 100% (inactive) | 97.5% (inactive) | 77.3% (inactive) | 75.3% (inactive) | -6% (inactive) | 81.3% | 75.3% | -1.43% (inactive) | -0.33% (inactive)

Row | Structure (SMILES) | viability [1] | Her2 level [2] | viability [3] | viability [4] | viability [5] | differential viability (reversal) ([6]; H69AR cells + 2 uM doxorubicin) | viability [6, 9] | viability [6, 10] | inhibition [7] | inhibition [8]
17 | CC1(C(=O)CSc2nc3ccccc3s2)CCC(=O)O1 (stereo not given) | 107% | 89% (inactive) | 107% (inactive) | 73.2% (inactive) | 90.1% (inactive) | 3.12% (inactive) | 87% | 90.1% | -7.4% (inactive) | -3.17% (inactive)
18 | Clc1cccc(Nc2c3c(nc4ncnn24)CCC3)c1 | 94.5% | 82.5% (inactive) | 94.5% (inactive) | 93% (inactive) | 83.8% (inactive) | -5.48% (inactive) | 89.2% | 83.8% | 1.82% (inactive) | 9.84% (inactive)
19 | CCCCc1c(O)nc(SCC(=O)c2ccccc2)[nH]c1=O | 105% | 102% (inactive) | 105% (inactive) | 89% (inactive) | 104% (inactive) | 21.1% (inactive) | 83% | 104% | -4.87% (inactive) | 11.8% (inactive)
20 | CCN(CC)c1ccc2cc(NC(=O)CCC(=O)O)c(=O)oc2c1 | 89% | 99% (inactive) | 89% (inactive) | 81.1% (inactive) | 95.7% (inactive) | -12.2% (inactive) | 108% | 95.7% | -2.13% (inactive) | -5.32% (inactive)
21 | COc1ccc(OC)c(C2=NOC(C(=O)NCCN3CCOCC3)C2)c1 (stereo not given) | 107% | 89.5% (inactive) | 107% (inactive) | 102% (inactive) | 90.6% (inactive) | 5.3% (inactive) | 85.3% | 90.6% | -1.18% (inactive) | -3.27% (inactive)
22 | CCOc1nc(SCCOc2ccccc2)nc(N(C)C)n1 | 96% | 115% (inactive) | 96% (inactive) | 72.4% (inactive) | 107% (inactive) | 4.17% (inactive) | 102% | 107% | -1.84% (inactive) | -3.5% (inactive)
23 | COc1cccc(CN2CCN(C(=O)c3ccco3)CC2)c1OC | 112% | 90% (inactive) | 112% (inactive) | 118% (inactive) | 103% (inactive) | 6.7% (inactive) | 96.5% | 103% | -5.14% (inactive) | 0.95% (inactive)
24 | COCCN1C(=O)C(=O)/C(=C(/O)c2ccc(OC(C)C)cc2)C1c1cccnc1 (stereo not given) | 94.5% | 86.5% (inactive) | 94.5% (inactive) | 89.7% (inactive) | 92.6% (inactive) | 5.24% (inactive) | 87.4% | 92.6% | -3.55% (inactive) | 3.33% (inactive)
25 | Cc1nnc(NC(=O)Nc2cccc(Cl)c2)s1 | 86% | 89.5% (inactive) | 86% (inactive) | 76.8% (inactive) | 63% (inactive) | -21% (inactive) | 84.1% | 63% | -6.18% (inactive) | -4.03% (inactive)
26 | C=CCc1c(C)nc(SC)nc1Nc1ccc(C(=O)O)cc1 | 106% | 74.5% (inactive) | 106% (inactive) | 84.2% (inactive) | 86.9% (inactive) | 1.22% (inactive) | 85.7% | 86.9% | -6.89% (inactive) | 3.28% (inactive)
27 | CC(=O)N1CCN(Cc2ccc(Br)s2)CC1 | 93.5% | 88% (inactive) | 93.5% (inactive) | 86.3% (inactive) | 99.3% (inactive) | 11.1% (inactive) | 88.3% | 99.3% | -3.51% (inactive) | -1.31% (inactive)
28 | CC(C)(C)Nc1nc(OCC(F)(F)F)nc(OCC(F)(F)F)n1 | 108% | 89% (inactive) | 108% (inactive) | 98.8% (inactive) | 89.1% (inactive) | -0.98% (inactive) | 90.1% | 89.1% | -5.26% (inactive) | -10.6% (inactive)
29 | COc1ccc(Cn2nnnc2C(c2ccccc2OC)N2CCC(C(N)=O)CC2)cc1 (stereo not given) | 100% | 91% (inactive) | 100% (inactive) | 105% (inactive) | 85.4% (inactive) | 1.34% (inactive) | 84% | 85.4% | -5.73% (inactive) | 8.52% (inactive)
30 | COCCSc1ccccc1C(=O)Nc1cc(C)on1 | 91% | 90% (inactive) | 91% (inactive) | 95.4% (inactive) | 94.5% (inactive) | 4.69% (inactive) | 89.8% | 94.5% | 0.39% (inactive) | -2.74% (inactive)
31 | Cc1cccc(C(=O)N2CCC(n3nnc4cc(F)ccc43)CC2)c1 | 95% | 113% (inactive) | 95% (inactive) | 92.6% (inactive) | 86.4% (inactive) | -3.98% (inactive) | 90.4% | 86.4% | -3.21% (inactive) | 2.67% (inactive)
32 | CC(C)CCNC(=O)C(c1cccs1)N(CC1CCCO1)C(=O)Cn1nnc2ccccc21 (stereo not given) | 116% | 112% (inactive) | 116% (inactive) | 96.2% (inactive) | 89.8% (inactive) | 4.32% (inactive) | 85.5% | 89.8% | -5.71% (inactive) | -6.33% (inactive)
